Reference: ChEMBL document CHEMBL2331363, “Synthesis of a 2,4,6-trisubstituted 5-cyano-pyrimidine library and evaluation of its immunosuppressive activity in a Mixed Lymphocyte Reaction assay” (Bioorg Med Chem, 2013)

Columns and labels:
[1] = test system: Serine/threonine-protein kinase B-raf (Homo sapiens), P15056 [V600E]; test: Binding affinity to BRAF V600E mutant (unknown origin) at 10 uM relative to control
[2] = Immunosuppressive activity in human RPMI1788 cells cocultured with human PBMC assessed as inhibition of [3H]thymidine incorporation at 10 uM incubated for 6 days prior to [3H]thymidine addition measured after 18 hrs by liquid scintillation counting; type: functional; conditions: RPMI-1788
Method in brief: (§1)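 Effector PBMCs from heparinized healthy-donor blood were isolated over Lymphoprep and held at 1.2 × 10⁶ cells/mL in RPMI-1640 with 10% heat-inactivated FCS. Mitomycin-treated stimulator cells were at 0.45 × 10⁶ cells/mL. Cells were mixed with diluted compound and cultured at 37 °C, 5% CO₂. (methyl-³H)thymidine was added for the final 18 h, and filter-harvested cpm were counted by scintillation. Compounds were screened at one concentration, then dose-response IC₅₀ was determined. Values are means of two independent experiments.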

[3] = target: Ribosomal protein S6 kinase alpha-6 (Homo sapiens) (UniProt Q9UK32); test: Binding affinity to RSK4 (unknown origin) at 10 uM relative to control
[4] = Immunosuppressive activity in human RPMI1788 cells cocultured with human PBMC assessed as inhibition of [3H]thymidine incorporation incubated for 6 days prior to [3H]thymidine addition measured after 18 hrs by liquid scintillation counting; type: functional, cell-based; conditions: RPMI-1788; method in brief: as §1
[5] = target: Tyrosine-protein kinase JAK1 (Homo sapiens) (UniProt P23458); test: Binding affinity to JAK1 (unknown origin) at 10 uM relative to control
[6] = target: Serine/threonine-protein kinase B-raf (Homo sapiens) (UniProt P15056); test: Binding affinity to BRAF (unknown origin) at 10 uM relative to control
[7] = Cytotoxicity against human Jurkat T cells after 48 hrs by WST1 assay; type: cell-based
Method in brief: (§2)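 Jurkat T cells were seeded at 5.10⁴ cells per well and exposed to serial compound dilutions for 48 h at 37 °C and 5% CO₂. Part of the medium was removed, WST-1 tetrazolium salt was added, and cells were incubated further. Absorbance was read at 450 nm. Results are % cytotoxicity at each concentration, with CC₅₀ calculated.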

[8] = target: T1, Inhibitor of nuclear factor kappa-B kinase subunit alpha (Homo sapiens) (UniProt O15111); test: Binding affinity to IKKalpha (unknown origin) at 10 uM relative to control
T1 sequence (whole entry): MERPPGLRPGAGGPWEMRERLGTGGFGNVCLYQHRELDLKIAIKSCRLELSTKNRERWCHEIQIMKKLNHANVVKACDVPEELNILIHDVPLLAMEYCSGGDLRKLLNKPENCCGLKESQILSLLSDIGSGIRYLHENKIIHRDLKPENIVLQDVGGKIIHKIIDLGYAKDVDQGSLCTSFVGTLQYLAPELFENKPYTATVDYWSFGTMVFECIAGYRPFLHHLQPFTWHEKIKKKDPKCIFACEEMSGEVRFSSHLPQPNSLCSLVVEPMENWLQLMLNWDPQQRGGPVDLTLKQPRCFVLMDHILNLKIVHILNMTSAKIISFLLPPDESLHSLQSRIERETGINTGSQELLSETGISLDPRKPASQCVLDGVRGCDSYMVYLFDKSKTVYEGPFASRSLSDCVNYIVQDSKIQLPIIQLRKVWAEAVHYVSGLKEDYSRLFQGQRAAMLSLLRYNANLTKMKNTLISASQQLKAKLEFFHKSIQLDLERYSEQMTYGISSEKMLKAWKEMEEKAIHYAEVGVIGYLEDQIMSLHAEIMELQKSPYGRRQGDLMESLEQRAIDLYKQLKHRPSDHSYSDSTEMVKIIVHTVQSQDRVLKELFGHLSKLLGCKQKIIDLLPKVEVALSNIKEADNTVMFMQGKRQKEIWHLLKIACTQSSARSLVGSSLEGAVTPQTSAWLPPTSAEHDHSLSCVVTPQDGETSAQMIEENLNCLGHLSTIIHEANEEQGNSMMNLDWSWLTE

[9] = Growth inhibition of human Jurkat T cells at 10 uM after 48 hrs by WST1 assay; type: cell-based; method in brief: as §2
[10] = target: Serine/threonine-protein kinase 10 (Homo sapiens) (UniProt O94804); test: Binding affinity to LOK (unknown origin) at 10 uM relative to control
[11] = target: T2, Inhibitor of nuclear factor kappa-B kinase subunit beta (Homo sapiens) (UniProt O14920); test: Binding affinity to IKKbeta (unknown origin) at 10 uM relative to control
T2 sequence (whole entry): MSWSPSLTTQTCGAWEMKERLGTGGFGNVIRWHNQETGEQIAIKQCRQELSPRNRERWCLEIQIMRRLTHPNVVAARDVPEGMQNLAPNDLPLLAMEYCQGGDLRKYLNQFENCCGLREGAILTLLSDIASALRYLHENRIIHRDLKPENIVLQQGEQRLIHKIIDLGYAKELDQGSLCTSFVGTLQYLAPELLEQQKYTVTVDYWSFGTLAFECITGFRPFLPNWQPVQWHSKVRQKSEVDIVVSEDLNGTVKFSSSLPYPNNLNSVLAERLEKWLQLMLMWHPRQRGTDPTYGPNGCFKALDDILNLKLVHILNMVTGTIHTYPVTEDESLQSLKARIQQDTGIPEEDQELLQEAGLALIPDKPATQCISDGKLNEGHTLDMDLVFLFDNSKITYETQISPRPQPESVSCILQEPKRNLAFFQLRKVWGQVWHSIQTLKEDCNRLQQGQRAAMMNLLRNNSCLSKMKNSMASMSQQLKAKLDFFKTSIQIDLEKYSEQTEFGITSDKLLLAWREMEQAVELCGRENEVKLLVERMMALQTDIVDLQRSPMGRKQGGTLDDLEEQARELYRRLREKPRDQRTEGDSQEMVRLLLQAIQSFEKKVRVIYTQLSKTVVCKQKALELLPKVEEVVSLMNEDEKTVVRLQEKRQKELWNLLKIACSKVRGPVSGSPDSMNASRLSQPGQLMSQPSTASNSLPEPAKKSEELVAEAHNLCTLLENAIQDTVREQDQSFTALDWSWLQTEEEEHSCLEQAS

[12] = target: T3, Receptor-interacting serine/threonine-protein kinase 4 (Homo sapiens) (UniProt P57078); test: Binding affinity to RIPK4 (unknown origin) at 10 uM relative to control
T3 sequence (whole entry): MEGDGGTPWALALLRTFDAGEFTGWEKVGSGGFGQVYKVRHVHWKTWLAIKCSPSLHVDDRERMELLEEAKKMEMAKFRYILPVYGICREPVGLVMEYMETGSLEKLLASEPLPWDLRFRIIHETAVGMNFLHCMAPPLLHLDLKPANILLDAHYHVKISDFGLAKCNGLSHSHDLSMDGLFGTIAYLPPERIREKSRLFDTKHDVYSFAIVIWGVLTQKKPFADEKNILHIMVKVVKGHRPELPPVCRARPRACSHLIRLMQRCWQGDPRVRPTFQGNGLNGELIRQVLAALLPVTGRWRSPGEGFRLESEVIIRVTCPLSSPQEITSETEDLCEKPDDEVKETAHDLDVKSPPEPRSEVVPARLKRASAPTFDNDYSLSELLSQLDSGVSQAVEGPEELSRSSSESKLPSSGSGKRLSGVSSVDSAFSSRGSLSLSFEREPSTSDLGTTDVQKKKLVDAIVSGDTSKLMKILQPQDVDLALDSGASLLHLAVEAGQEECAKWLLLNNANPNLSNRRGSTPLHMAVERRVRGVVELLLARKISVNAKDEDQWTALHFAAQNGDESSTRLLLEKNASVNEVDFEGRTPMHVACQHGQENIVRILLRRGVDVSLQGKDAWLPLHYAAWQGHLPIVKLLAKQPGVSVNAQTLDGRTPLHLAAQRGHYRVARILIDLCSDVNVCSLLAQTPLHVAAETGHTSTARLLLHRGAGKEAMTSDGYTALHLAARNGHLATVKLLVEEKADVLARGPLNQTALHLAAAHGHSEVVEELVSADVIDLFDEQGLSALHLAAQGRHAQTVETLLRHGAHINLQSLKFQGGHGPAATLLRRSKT

[13] = target: Serine/threonine-protein kinase mTOR (Homo sapiens) (UniProt P42345); test: Inhibition of mTOR (unknown origin) at 10 uM

Chain of Tyrosine-protein kinase JAK1 (Homo sapiens) (P23458 whole entry): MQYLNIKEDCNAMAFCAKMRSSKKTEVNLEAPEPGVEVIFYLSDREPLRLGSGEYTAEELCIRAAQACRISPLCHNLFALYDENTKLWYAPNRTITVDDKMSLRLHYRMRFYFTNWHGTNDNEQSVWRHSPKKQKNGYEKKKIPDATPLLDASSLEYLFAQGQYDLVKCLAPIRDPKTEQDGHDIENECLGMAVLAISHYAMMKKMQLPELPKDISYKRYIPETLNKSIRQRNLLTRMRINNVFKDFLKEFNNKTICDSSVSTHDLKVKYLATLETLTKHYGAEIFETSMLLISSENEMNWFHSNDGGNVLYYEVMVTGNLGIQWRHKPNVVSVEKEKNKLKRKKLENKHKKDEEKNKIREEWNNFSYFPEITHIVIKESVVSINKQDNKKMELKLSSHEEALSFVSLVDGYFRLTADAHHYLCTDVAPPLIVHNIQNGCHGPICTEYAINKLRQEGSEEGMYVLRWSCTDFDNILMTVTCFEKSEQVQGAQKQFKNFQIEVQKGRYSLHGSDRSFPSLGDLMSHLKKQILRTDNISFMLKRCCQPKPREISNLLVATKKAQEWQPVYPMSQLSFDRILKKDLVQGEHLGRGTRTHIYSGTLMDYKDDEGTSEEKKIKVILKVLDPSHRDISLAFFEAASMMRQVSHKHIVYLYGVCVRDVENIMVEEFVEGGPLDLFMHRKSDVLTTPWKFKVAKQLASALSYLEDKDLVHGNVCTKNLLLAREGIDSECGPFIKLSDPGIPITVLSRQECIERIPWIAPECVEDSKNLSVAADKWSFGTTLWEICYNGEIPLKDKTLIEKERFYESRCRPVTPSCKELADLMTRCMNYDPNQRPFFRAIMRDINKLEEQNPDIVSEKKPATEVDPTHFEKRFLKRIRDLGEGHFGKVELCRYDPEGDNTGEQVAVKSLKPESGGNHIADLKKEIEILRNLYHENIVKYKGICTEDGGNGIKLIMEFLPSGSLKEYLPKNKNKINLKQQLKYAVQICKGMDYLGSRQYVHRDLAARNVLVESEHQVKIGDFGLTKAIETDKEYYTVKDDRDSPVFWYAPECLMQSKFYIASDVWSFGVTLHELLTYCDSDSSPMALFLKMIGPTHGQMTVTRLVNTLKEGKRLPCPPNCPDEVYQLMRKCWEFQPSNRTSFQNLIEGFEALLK
Chain of Ribosomal protein S6 kinase alpha-6 (Homo sapiens) (Q9UK32 whole entry): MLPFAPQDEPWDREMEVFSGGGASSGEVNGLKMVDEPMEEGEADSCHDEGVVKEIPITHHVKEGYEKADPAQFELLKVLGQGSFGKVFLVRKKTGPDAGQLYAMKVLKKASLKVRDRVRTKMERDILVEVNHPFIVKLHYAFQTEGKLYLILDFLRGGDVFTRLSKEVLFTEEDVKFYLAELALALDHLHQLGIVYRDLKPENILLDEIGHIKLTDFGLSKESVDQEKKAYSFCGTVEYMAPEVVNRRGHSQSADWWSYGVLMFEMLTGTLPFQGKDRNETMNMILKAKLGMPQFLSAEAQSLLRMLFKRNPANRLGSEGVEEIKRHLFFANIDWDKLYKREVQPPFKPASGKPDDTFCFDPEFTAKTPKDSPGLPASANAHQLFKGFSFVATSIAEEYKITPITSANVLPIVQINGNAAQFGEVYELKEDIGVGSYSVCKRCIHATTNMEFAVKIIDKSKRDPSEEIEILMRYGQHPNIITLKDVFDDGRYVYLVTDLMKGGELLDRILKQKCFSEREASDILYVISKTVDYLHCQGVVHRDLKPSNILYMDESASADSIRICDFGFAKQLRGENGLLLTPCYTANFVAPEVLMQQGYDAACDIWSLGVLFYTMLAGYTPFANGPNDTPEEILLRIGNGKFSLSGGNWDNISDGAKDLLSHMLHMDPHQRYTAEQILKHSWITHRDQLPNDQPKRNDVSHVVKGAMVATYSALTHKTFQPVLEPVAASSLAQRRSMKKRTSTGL
Chain of Serine/threonine-protein kinase B-raf (Homo sapiens), P15056 [V600E] (P15056 whole entry V600E): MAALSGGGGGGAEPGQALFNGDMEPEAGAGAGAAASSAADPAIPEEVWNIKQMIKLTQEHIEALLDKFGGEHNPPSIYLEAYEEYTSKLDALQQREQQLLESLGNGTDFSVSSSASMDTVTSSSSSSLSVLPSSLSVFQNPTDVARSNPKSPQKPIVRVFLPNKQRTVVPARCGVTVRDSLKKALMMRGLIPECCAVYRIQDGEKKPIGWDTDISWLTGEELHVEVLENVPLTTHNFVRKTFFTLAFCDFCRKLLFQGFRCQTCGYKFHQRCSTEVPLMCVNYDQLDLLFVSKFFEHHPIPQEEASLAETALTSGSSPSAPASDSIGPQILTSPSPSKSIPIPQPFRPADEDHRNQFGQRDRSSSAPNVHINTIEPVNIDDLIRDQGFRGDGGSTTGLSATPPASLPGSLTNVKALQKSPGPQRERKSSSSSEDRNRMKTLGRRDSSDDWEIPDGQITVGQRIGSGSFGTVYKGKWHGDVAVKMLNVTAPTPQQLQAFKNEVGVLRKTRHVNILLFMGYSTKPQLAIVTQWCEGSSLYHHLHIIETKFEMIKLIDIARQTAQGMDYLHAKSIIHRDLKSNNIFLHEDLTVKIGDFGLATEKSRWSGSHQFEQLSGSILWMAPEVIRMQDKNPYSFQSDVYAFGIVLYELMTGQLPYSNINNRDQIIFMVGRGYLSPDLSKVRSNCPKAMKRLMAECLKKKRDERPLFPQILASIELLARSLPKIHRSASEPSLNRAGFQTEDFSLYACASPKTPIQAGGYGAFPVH
Chain of Serine/threonine-protein kinase B-raf (Homo sapiens) (P15056 whole entry): as the sequence (P15056 whole entry V600E) above, with E600V counted along it
Chain of Serine/threonine-protein kinase 10 (Homo sapiens) (O94804 whole entry, looked up): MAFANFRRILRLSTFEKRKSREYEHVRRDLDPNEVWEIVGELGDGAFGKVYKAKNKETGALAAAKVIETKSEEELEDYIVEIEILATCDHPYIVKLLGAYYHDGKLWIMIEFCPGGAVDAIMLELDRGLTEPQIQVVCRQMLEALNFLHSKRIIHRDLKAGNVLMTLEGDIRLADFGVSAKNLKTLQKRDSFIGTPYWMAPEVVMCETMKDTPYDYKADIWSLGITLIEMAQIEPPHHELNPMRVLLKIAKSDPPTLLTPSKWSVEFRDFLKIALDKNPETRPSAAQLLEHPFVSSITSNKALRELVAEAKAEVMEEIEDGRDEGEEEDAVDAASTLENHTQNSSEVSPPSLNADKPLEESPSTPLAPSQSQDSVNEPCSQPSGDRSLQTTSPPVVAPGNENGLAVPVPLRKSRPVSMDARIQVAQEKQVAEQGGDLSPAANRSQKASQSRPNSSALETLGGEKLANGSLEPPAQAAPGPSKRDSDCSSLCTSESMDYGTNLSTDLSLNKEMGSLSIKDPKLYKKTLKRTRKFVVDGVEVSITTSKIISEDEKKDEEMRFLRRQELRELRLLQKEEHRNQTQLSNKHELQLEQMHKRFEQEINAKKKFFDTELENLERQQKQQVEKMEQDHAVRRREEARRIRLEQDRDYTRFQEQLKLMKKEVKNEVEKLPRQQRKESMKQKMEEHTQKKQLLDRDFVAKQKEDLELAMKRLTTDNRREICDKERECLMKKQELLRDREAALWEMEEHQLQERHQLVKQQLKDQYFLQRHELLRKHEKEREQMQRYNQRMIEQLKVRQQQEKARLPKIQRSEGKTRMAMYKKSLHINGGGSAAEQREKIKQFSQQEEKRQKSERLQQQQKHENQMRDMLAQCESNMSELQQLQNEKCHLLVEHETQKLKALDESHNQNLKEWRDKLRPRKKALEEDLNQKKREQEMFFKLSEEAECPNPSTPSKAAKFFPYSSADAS

COc1ccc(-c2nc(SCc3ccccc3)nc(N3CCOCC3)c2C#N)cc1 gave an Activity [1] of 28%, an inhibition at 10 µM [2] of 90% and an Activity [3] of 35%. For the same molecule, the IC50 [4] was 1600 nM, the Activity [5] was 39% and the Activity [6] was 34%. For the same molecule, the CC50 at 48 h [7] was > 10000 nM, the Activity [8] was 44% and the inhibition at 48 h, 10 µM [9] was 10%. For the same molecule, the Activity [10] was 45%, the Activity [11] was 48% and the Activity [12] was 43%. It also gave an inhibition [13] of 10%.
